From ChEMBL document CHEMBL4190221, “Inhibition of Proliferation of Vascular Smooth Muscle Cells by Cucurbitanes from Momordica charantia” (J Nat Prod, 2017) come the findings set out here.

In general, inhibition refers to the share of the control response that was lost under treatment.

Activity calls are given as the source filed them. No cut-off for these calls is given here.

Data set [1] has as its system VSMC. In words: Cytotoxicity against Sprague-Dawley rat VSMC assessed as decrease in cell viability at 5 to 10 uM after 24 hrs by MTT assay. The format is cell-based. A digest of the protocol: (§1)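 Primary aortic smooth muscle cells from Sprague-Dawley rats, passages 7–10, grown in DMEM/10% FBS at 37 °C and seeded at 3.0 × 10^4 cells/mL. Cells were serum-starved 24 h, then exposed to compound for 24 h alongside a 0.1% DMSO control and a digitonin 100 μg/mL cytotoxicity control. MTT 5 mg/mL was added for 2 h, formazan taken up in DMSO, and OD read at 565 nm. Four independent experiments, each in triplicate.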

The subject of data set [2] is VSMC. In words: Inhibition of PDGF-induced Sprague-Dawley rat VSMC proliferation at 10 uM pretreated for 2 hrs followed by PDGF stimulation measured after 24 hrs by MTT assay relative to control. It counts as functional. In outline:
(§2)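 Rat aortic VSMCs (Sprague-Dawley, passages 7–10) were seeded at 3.0 × 10^4 cells/mL, grown 24 h in DMEM/10% FBS, then serum-starved 24 h. Compound was added 2 h before PDGF 25 ng/mL, followed by 24 h more incubation. Paclitaxel 1 μM served as positive control. MTT read-out at 565 nm. Four independent experiments in triplicate, compared against PDGF-stimulated cells.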
On the technique in general: Tetrazolium dyes change colour on reduction, which living cells bring about.

In data set [3] the test system is VSMC. In words: Inhibition of PDGF-induced Sprague-Dawley rat VSMC proliferation at 5 to 10 uM pretreated for 2 hrs followed by PDGF stimulation measured after 24 hrs by MTT assay. The format is functional, cell-based. In outline:
as §2

Data set [4] deals with VSMC. The experiment in a line: Cytotoxicity against Sprague-Dawley rat VSMC assessed as decrease in cell viability at >5 uM after 24 hrs by MTT assay. The format is cell-based. A digest of the protocol:
as §1

Data set [5] deals with VSMC. In words: Cytotoxicity against Sprague-Dawley rat VSMC assessed as decrease in cell viability at 0.5 to 1 uM after 24 hrs by MTT assay. The format is cell-based. In outline:
as §1

As for `CO[C@H]1O[C@]23C=C[C@@H]4[C@@]1(CC[C@]1(C)[C@@H]([C@H](C)C/C=C/C(C)(C)OC)CC[C@@]41C)[C@@H]2CC[C@H](OC(=O)C(=O)O)C3(C)C`, the Activity result in the data set on VSMC [1] was “Non-Toxic”.

With `CO[C@H](C=C(C)C)C[C@@H](C)[C@H]1CC[C@@]2(C)[C@@H]3[C@@H](OC)C=C4[C@@H](CC[C@H](OC(=O)CC(=O)O)C4(C)C)[C@]3(C=O)CC[C@]12C`, the inhibition at 10 µM in the data set with VSMC [2] stood at 67.9%. Moreover, in the data set on VSMC [1], the Activity result is reported as “Non-Toxic”.

For `CO[C@H]1O[C@]23C=C[C@@H]4[C@@]1(CC[C@]1(C)[C@@H]([C@H](C)C/C=C/C(C)(C)OC)CC[C@@]41C)[C@@H]2CC[C@H](OC(=O)CC(=O)O)C3(C)C`, in the data set with VSMC [2], the inhibition at 10 µM was 72.4%. Further, the Activity entry with VSMC [1] is reported as “Non-Toxic”.

For the compound `COC(C)(C)/C=C/C[C@@H](C)[C@H]1CC[C@@]2(C)[C@@H]3[C@@H](O)C=C4[C@@H](CC[C@H](OC(=O)CC(=O)O)C4(C)C)[C@]3(C=O)CC[C@]12C`, the inhibition result in the data set with VSMC [3] is “Active”. Also, in the data set with VSMC [1], the Activity entry was “Non-Toxic”.

For `C[C@H](C/C=C/C(C)(C)O)[C@H]1CC[C@@]2(C)[C@@H]3C=C[C@@]45OC(=O)[C@]3(CC[C@]12C)[C@@H]4CC[C@H](O[C@@H]1O[C@H](CO)[C@@H](O)[C@@H](O)[C@H]1O)C5(C)C`, the inhibition result in the data set on VSMC [3] was “Active”. In addition, in the data set with VSMC [1], the Activity result is listed as “Non-Toxic”.

For `C[C@H](C/C=C/C(C)(C)O)[C@H]1CC[C@@]2(C)[C@@H]3[C@@H](O)C=C4[C@@H](CC[C@H](OC(=O)CC(=O)O)C4(C)C)[C@]3(C=O)CC[C@]12C`, the inhibition result in the data set on VSMC [3] is “Active”. The Activity result in the data set on VSMC [1] is “Non-Toxic”.

Turning to `COC(C)(C)/C=C/C[C@@H](C)[C@H]1CC[C@@]2(C)[C@@H]3C=C[C@@]45OC(=O)[C@]3(CC[C@]12C)[C@@H]4CC[C@H](OC(=O)CC(=O)O)C5(C)C`, the Activity entry in the data set with VSMC [4] was “Toxic”; in the data set with VSMC [5] it was “Non-Toxic”.
